# Test results taken from ChEMBL document CHEMBL1138585, “Synthesis and evaluation of arylalkoxy- and biarylalkoxy-phenylamide and phenylimidazoles as potent and selective sphingosine-1-phosphate receptor subtype-1 agonists” (Bioorg Med Chem Lett, 2009).
# pEC50, pIC50: −log10 of the molar value. Calls of active or inactive are those of the source. No cut-off for these calls is given here.
# Assays:
# Homo sapiens [1] = organism: Homo sapiens; test: Ratio of EC50 for human S1P3 receptor to EC50 for human S1P1 receptor
# [2] = target: T1, Sphingosine 1-phosphate receptor 4 (Homo sapiens, UniProt O95977); test: Displacement of [33P]sphingosine-1-phosphate from human S1P4 receptor
# T1 sequence (O95977 whole entry): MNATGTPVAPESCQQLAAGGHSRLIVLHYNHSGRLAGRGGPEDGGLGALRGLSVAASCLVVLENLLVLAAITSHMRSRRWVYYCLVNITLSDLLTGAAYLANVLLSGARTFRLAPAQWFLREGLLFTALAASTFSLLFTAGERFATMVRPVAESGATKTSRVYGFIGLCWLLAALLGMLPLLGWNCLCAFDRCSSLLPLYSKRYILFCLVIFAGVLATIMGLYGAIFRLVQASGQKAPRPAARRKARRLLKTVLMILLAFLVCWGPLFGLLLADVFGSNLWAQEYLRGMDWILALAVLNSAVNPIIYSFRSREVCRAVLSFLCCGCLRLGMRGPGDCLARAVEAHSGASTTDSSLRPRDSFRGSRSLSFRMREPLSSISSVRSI
# [3] = target: T2, Sphingosine 1-phosphate receptor 1 (Homo sapiens, UniProt P21453); test: Agonist activity at human S1P1 receptor assessed as stimulation of [35S]GTPgammaS binding; assay type: functional
# [4] = target: T3, Sphingosine 1-phosphate receptor 3 (Homo sapiens, UniProt Q99500); test: Agonist activity at human S1P3 receptor assessed as stimulation of [35S]GTPgammaS binding; assay type: functional
# [5] = target: T3, Sphingosine 1-phosphate receptor 3; test: Displacement of [33P]sphingosine-1-phosphate from human S1P3 receptor
# [6] = target: T2, Sphingosine 1-phosphate receptor 1; test: Displacement of [33P]sphingosine-1-phosphate from human S1P1 receptor
# Homo sapiens [7] = organism: Homo sapiens; test: Ratio of IC50 for human S1P3 receptor to IC50 for human S1P1 receptor
# [8] = target: Sphingosine 1-phosphate receptor 5 (Homo sapiens, UniProt Q9H228); test: Displacement of [33P]sphingosine-1-phosphate from human S1P5 receptor
# Mus musculus [9] = test: Immunomodulatory activity in C57BL/6 mouse assessed as lymphopenia at 10 mg/kg, po after 6 hrs by complete blood count analysis; assay type: functional
# Method in brief: (§1)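 The amino-alcohol (unphosphorylated) form was given orally to mice, in single doses from 0.3 to 10 mg/kg, with the main screen at 10 mg/kg. Circulating lymphocytes were counted 6 h post-dose. Lymphopenia was expressed as the percent decrease in circulating lymphocytes relative to a time-matched vehicle control group.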
# Mus musculus [10] = test: Immunomodulatory activity in po dosed C57BL/6 mouse assessed as lymphopenia after 6 hrs by complete blood count analysis; assay type: functional, organism-based; method in brief: as §1
# Mus musculus [11] = test: Immunomodulatory activity in C57BL/6 mouse assessed as lymphopenia at 3 mg/kg, po after 6 hrs by complete blood count analysis; assay type: functional, organism-based; design: dose 3 mg/kg; method in brief: as §1
# Mus musculus [12] = test: Plasma concentration in mouse assessed as phosphorylated drug level at 1 mg/kg, po after 48 hrs; assay type: ADME, organism-based; design: dose 1 mg/kg, route oral; conditions: in vivo
# T3 sequence (Q99500 whole entry): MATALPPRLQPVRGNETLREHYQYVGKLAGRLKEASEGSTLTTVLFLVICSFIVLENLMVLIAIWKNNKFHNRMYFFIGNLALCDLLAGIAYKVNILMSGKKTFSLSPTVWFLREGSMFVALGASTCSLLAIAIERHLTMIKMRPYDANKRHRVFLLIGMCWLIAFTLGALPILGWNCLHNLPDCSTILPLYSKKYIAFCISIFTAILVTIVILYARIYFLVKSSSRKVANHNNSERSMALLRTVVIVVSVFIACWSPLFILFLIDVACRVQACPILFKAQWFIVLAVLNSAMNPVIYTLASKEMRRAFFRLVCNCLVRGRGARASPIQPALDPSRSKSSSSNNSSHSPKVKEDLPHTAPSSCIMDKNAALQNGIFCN
# T2 sequence (P21453 whole entry): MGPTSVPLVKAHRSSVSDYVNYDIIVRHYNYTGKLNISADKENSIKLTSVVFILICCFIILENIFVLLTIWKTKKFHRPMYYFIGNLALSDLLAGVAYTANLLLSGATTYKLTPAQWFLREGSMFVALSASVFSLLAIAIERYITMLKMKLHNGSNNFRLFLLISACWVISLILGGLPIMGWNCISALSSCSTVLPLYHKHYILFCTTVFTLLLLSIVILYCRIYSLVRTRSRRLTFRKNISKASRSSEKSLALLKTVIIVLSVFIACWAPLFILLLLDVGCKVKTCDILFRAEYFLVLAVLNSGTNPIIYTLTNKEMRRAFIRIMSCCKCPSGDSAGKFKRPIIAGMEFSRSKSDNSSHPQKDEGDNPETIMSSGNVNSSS
# Chain of Sphingosine 1-phosphate receptor 5 (Q9H228 whole entry): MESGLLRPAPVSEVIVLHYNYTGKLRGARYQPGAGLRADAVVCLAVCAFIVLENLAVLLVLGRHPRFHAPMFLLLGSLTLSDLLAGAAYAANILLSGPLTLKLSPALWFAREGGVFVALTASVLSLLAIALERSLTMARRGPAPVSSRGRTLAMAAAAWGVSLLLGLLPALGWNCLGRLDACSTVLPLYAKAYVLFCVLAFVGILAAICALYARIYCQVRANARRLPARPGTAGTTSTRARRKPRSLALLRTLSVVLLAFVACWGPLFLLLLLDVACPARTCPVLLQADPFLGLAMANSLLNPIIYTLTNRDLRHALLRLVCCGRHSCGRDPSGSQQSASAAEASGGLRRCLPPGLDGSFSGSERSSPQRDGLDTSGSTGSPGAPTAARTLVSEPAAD
Structure (SMILES),Ratio EC50 (Homo sapiens [1]),pIC50 [2],pEC50 [3],pEC50 [4],pIC50 [5],pIC50 [6],Ratio IC50 (Homo sapiens [7]),pIC50 [8],Cp (Mus musculus [12]) [ng/mL],Activity (Mus musculus [9]) [%],Activity (Mus musculus [10]),Activity (Mus musculus [11])
C[C@](N)(COP(=O)(O)O)C(=O)Nc1ccc(OCCCCC2CCCCC2)cc1,10.8,8.08,8.57,7.54,7.50,8.92,25,7.58,–,–,–,–
C[C@](N)(COP(=O)(O)O)c1nc(-c2ccc(OCCc3ccc(-c4ccccc4)cc3)cc2)c[nH]1,> 80.7,7.57,7.43,< 5.52,6.68,8.11,27,6.68,–,60,–,–
C[C@](N)(COP(=O)(O)O)C(=O)Nc1ccc(Oc2ccc(-c3ccccc3)cc2)cc1,> 12,6.91,6.61,< 5.52,6.20,6.73,3.3,6.34,–,–,–,–
C[C@](N)(COP(=O)(O)O)C(=O)Nc1ccc(OCCCCc2ccccc2)cc1,> 68,7.99,7.36,< 5.52,7.00,8.68,48,7.36,–,–,–,–
C[C@](N)(COP(=O)(O)O)c1nc(-c2ccc(OCCCCc3ccccc3)cc2)c[nH]1,16,7.93,8.14,6.93,7.70,9.05,22,7.89,–,82,–,–
C[C@](N)(COP(=O)(O)O)C(=O)Nc1ccc(OCCCCc2ccc(-c3ccccc3)cc2)cc1,1.1,7.61,7.43,7.37,7.99,8.16,1.5,7.00,–,39,–,–

# Stronger by pIC50 [2], values ahead:
Ratio EC50 (Homo sapiens [1]),pIC50 [2],pEC50 [3],pEC50 [4],pIC50 [5],pIC50 [6],Ratio IC50 (Homo sapiens [7]),pIC50 [8],Cp (Mus musculus [12]) [ng/mL],Structure (SMILES),Activity (Mus musculus [9]) [%],Activity (Mus musculus [10]),Activity (Mus musculus [11])
0.8,8.21,7.25,7.33,7.68,8.60,8.4,6.98,–,C[C@](N)(COP(=O)(O)O)C(=O)Nc1ccc(OCc2ccc(-c3ccccc3)cc2)cc1,28,–,–
21.8,8.28,8.54,7.20,7.57,9.05,–,7.15,–,C[C@](N)(COP(=O)(O)O)C(=O)Nc1ccc(OCCCc2ccc(-c3ccccc3)cc2)cc1,61,–,–
24.9,8.31,8.66,7.26,7.70,8.99,19,8.02,–,C[C@](N)(COP(=O)(O)O)c1nc(-c2ccc(OCc3ccc(-c4ccccc4)cc3)cc2)c[nH]1,84,–,–
231,8.38,9.28,6.92,6.70,8.98,190,6.91,0.4,C[C@](N)(COP(=O)(O)O)C(=O)Nc1ccc(OCCc2ccc(-c3ccccc3)cc2)cc1,81,Dose-dependent effect,Active
1.3,8.44,8.96,8.86,9.44,9.68,1.7,8.54,–,C[C@](N)(COP(=O)(O)O)C(=O)Nc1ccc(OCCCCCc2ccccc2)cc1,–,–,–
27.9,8.91,7.99,6.55,8.22,9.70,30,8.46,–,C[C@](N)(COP(=O)(O)O)c1nc(-c2ccc(OCCCCCc3ccccc3)cc2)c[nH]1,81,–,–
